Rows were chosen to be rich in hits. Some 0.64% of all compounds tested hit in one or more screens of this group.
L929 necroptosis: blocks zVAD induced death of L929 cells; L929 zVAD necroptosis rescue, ATP luminescence, 24 h; with zVAD 60 µM; 220,000 compounds, 0.38% hits; viability rescue, % at 10 µM; AID 1377;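 active means activation, scaled between plate controls, above about 75%, limit read from the data; inactive means activation under that limit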;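 further: 0% = zVAD with DMSO and 100% = DMSO alone without zVAD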
TNF death inh: TNF-alpha cell death inhibition in Jurkat FADD-/- cells; Jurkat FADD-/- TNF necroptosis rescue, ATP luminescence, 24 h; 0 = TNF only, 100 = no-TNF cells; activation (protection from cell death), % at 10 µM; 220,000 compounds, 0.068% hits; AID 463075;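 active means activation, meaning protection from cell death, of at least 50% relative to plate controls; inactive means activation below 50%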;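 further: necroptosis triggered by 40 ng/mL TNF-alpha added together with compound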
Rad51 HR inh: Rad51 (human) homologous recombination inhibition. Q06609. hRad51 DNA strand exchange, fluorescence dequenching. inhibition, % at 10 µM. 200,000 compounds, 0.085% hits;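 active means inhibition above 40% at the single screening dose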;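 further: 0% = DMSO control wells and 100% = blanks with heterologous ssDNA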
Target sequence (Q06609 whole entry, looked up): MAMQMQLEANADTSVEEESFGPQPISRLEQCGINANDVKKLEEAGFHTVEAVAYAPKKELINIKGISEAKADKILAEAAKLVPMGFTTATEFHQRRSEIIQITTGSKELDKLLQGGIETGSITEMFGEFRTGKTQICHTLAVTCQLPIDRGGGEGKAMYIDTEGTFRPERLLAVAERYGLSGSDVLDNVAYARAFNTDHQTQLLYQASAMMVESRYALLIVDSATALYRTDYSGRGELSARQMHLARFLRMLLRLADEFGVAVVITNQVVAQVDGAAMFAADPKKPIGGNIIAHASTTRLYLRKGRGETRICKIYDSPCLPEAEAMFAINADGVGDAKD
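System: hRad51 filaments on single-stranded DNA; reagent: Fluorescein- and BHQ1-tagged 47-mer duplex; compound dosing: one concentration, 10 µM final; timing: filaments 15 min 37 °C, then compound 30 min; measured by: fluorescein emission 520 nm, excitation 485 nm; benchmarks: per-plate controls and blanks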
sdo1 growth: sdo1-depleted yeast growth rescue; S. cerevisiae sdo1-depleted JHY4D growth rescue, OD600 30 h; hits give high values; pdr5 snq2 efflux-pump mutant strain; z-score at 10 µM; 140,000 compounds, 0.21% hits;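 active means z-score above 3 at both the 24 hr and the 30 hr optical density reads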;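 further: z-score against mean and SD of all compound wells on the same plate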
* marks the source's active call; other numbers are inactive results; x = no result given.

SMILES	L929 necroptosis	TNF death inh	Rad51 HR inh	sdo1 growth
O=C(CSCc1ccc(F)cc1)Nc1ccc(F)cc1	0.3	78.8*	6.4	-0.13
Cc1ccc(-n2ncc3c(NCc4ccc5c(c4)OCO5)ncnc32)c(C)c1	0.8	-1.3	4.0	14.1*
c1cnc2c(C3NCCc4c3[nH]c3ccccc43)cccc2c1 (stereo not drawn)	3.7	2.5	-1.7	x
O=C(NC1CCCCC1)c1cc([N+](=O)[O-])ccc1N1CCCCC1	0.0	-1.4	118.2*	-0.14
CC(C)OCC(O)CN1CCNCC1 (stereo not drawn)	-0.1	-2.3	-4.2	0.72
CCc1ccc(N2C(=O)Nc3ccccc3C2(O)C(=O)N2CCN(c3ccccn3)CC2)cc1 (stereo not drawn)	2.2	0.0	-1.4	x
COC(=O)CSC1=C(C#N)C(c2ccc(C(C)C)cc2)CC(=O)N1 (stereo not drawn)	8.8	55.7*	-6.6	-0.9
CN1CCN(C(=O)c2ccc(S(=O)(=O)c3ccc(Br)cc3)cc2)CC1	1.4	0.6	55.2*	0.52
CCn1cc(/C=C/C(=O)Nc2ccn(Cc3c(F)c(F)cc(F)c3F)n2)cn1	0.9	78.3*	19.6	1.06
Cc1ccc(CNC(=O)CSCc2ccc(F)cc2)cc1	2.3	9.2	46.1*	x
CCOc1ccc2nc(NC(=O)CCn3cccc3)sc2c1	85.1*	5.9	-9.8	-0.62
CCc1nc(SCC(=O)Nc2ccnc3ccccc23)n[nH]1	0.7	-2.2	3.9	0.98
C[C@@H](C(=O)Nc1ccc2ccccc2c1)[C@H]1C[C@]1(C)[C@H](NC(=O)c1cccnc1)c1ccccc1	0.8	-4.1	3.6	7.24*
CC1(C)C2C(Cl)(Cl)C2(C)c2ccccc2N1C=O (stereo not drawn)	1.2	5.9	0.8	x
O=C(Oc1ccc(-c2cnc3ccccc3n2)cc1)c1ccco1	78.8*	-0.1	-6.4	1.12
Cc1ccccc1NC(=O)Cn1c(NCC(C)O)nc2ccccc21 (stereo not drawn)	1.8	2.6	-2.0	1.83
NS(=O)(=O)c1ccc(CCNC(=S)NC2CCCC2)cc1	18.7	0.2	-9.2	x
COc1ccc2nc(NC(C)=O)sc2c1	63.7	-0.6	-0.2	-0.17
COc1cc(NC(=S)NC(=O)c2ccco2)ccc1NC(=O)C(C)C	3.0	-0.6	7.0	x
Cc1ccc(-c2ccc(=O)n(CC(=O)NCc3ccc(F)cc3)n2)cc1	5.3	0.9	50.3*	x
CCOc1ccccc1C1CC(=O)NC(SCC(=O)Nc2nccs2)=C1C#N (stereo not drawn)	93.0*	82.1*	-0.4	-0.3
Cc1cc(-c2nnc(SCC(=O)Nc3nccs3)o2)no1	-0.2	0.6	11.0	x
COc1cc(S(=O)(=O)N2CCN(C(=O)c3ccccc3)CC2)c(OC)cc1Br	0.9	2.7	x	x
O=C(CCC(=O)c1cccs1)NCC(=O)Nc1ccc(F)c(F)c1F	0.5	0.1	6.7	0.21
NCCc1c(-c2ccccc2)n(-c2ccccc2)c2ccccc12	-2.9	-11.9	-2.0	x
SMILES	L929 necroptosis	TNF death inh	Rad51 HR inh	sdo1 growth
O=C(Cc1ccccc1)NC1c2ccccc2-c2ccccc21	1.6	1.4	-0.1	-0.09
NC(N)=NS(=O)(=O)c1ccc(NC(=S)NC(=O)c2sc3ccccc3c2Cl)cc1	2.3	1.4	3.4	-1.07
CCN(CC(=O)NCCc1ccc(F)cc1)Cc1nc2ccccc2c(=O)[nH]1	-0.3	3.4	46.4*	x
CSc1ccc(Cc2ccc(Cl)cc2Cl)nn1	7.7	62.5*	10.1	-1.11
COc1ccc(-c2oc3ccccc3c(=O)c2OC(=O)c2ccc(C)cc2)cc1	0.9	-10.3	-4.2	-1.17
CCCS(=O)(=O)c1c(S(=O)(=O)CCC)c2cnccn2c1C(=O)c1ccc(Cl)cc1	-0.6	-1.6	1.6	14.9*
CCN1CCN(Cc2ccc(NC(=O)c3ccc(C)c(NC(=O)N4CCNC4=O)c3)cc2C(F)(F)F)CC1	73.6	-4.4	-1.9	x
CC1(C)CC(=O)C2(CC3=C(CC(C)(C)CC3=O)O2)C(=O)C1	-0.2	-1.3	6.9	1.58
CC(C)c1ccc2[nH]c3c(c2c1)CCC/C3=N\NC(=O)c1ccncc1	9.6	1.5	17.2	x
O=C1CCc2cc(S(=O)(=O)NC(C(=O)N3CCN(c4ccccn4)CC3)c3ccccc3)ccc2N1 (stereo not drawn)	1.1	1.2	41.4*	x
COC(=O)COc1ccc(S(=O)(=O)NCCC2=CCCCC2)cc1C	2.5	1.1	45.2*	0.23
CC(C)(CO)NCc1ccc(Br)cc1	-0.1	-0.3	43.5*	x
Cc1cc(C(=O)Nc2cccnc2)cs1	0.3	-2.8	77.0*	0.36
COc1ccc(C2=NN(C3=NN=C(N)Cc4ncnn43)C(O)(C(F)(F)F)C2)cc1 (stereo not drawn)	11.5	0.1	56.4*	x
CC(C)c1ccc(O)c(NC(=O)c2cncc(Br)c2)c1	0.1	66.6*	-3.7	0.91
O=c1cc(-c2ccccc2Cl)oc2ccc([N+](=O)[O-])c(O)c12	9.1	0.4	60.5*	-1.51
CCOc1ccc(NC(=O)CSC2=NCCN2)cc1	5.1	-0.6	-7.3	0.43
CCOC(=O)C1=C(C)N(CCCC(=O)O)C(=O)NC1c1ccccc1Cl (stereo not drawn)	x	x	0.8	x
O=C(CSCc1ccc(F)cc1)Nc1nc2c(s1)CCCC2	0.2	0.2	66.0*	-0.29
COc1ccc(NC(=O)c2ccc(NCC3CCCO3)c([N+](=O)[O-])c2)cc1 (stereo not drawn)	0.8	0.7	10.8	x
Cc1c(C(=O)Oc2ccc(-c3cnc4ccccc4n3)cc2)cccc1[N+](=O)[O-]	80.8*	0.1	0.6	-1.57
COc1ccc(S(=O)(=O)N2CC3C4C=CC(C4)C3C2)cc1 (stereo not drawn)	0.1	0.9	-5.6	-1.3
CCOC(=O)COc1ccc2c(=O)cc(-c3ccccc3)oc2c1	0.2	2.9	0.7	x
Cc1ccc(CNC(C)(C)CO)cc1	-0.1	-1.2	15.8	1.47
O=C(CSc1ccc(Cl)cc1)N1N=CCC1c1ccccc1 (stereo not drawn)	64.6	99.5*	3.3	x
SMILES	L929 necroptosis	TNF death inh	Rad51 HR inh	sdo1 growth
Cc1sc2nc(SCC(=O)N(CCO)CCO)n(C3CCCCC3)c(=O)c2c1C	0.0	-2.0	-13.5	0.95
NC(=O)/C(=C/c1ccco1)C(N)=S	0.1	-2.9	-30.0	x
CNC(=O)CSc1nnc(C(C)C)n1C	2.2	0.0	-12.1	x
COC(=O)c1c(NC(=O)Nc2ccc(Cl)cc2)sc(C)c1C	0.1	0.8	x	0.7
O=C(c1ccco1)N(c1ccccn1)c1ccccn1	-0.1	0.0	-4.4	-0.08
Nc1ccc2oc(-c3ccccc3Cl)cc(=O)c2c1O	13.2	-1.0	-4.2	-0.8
S=C1NCN(C2CCCCC2)CN1CCc1ccccc1	0.6	0.2	25.4	x
CCC(=O)n1nc(-c2ccc(Cl)cc2)nc1NCc1ccccc1	1.0	-5.6	-6.3	-0.65
O=C(c1ccc([N+](=O)[O-])cc1)N1CCSC1c1ccccc1Cl (stereo not drawn)	-0.7	50.9*	-3.1	x

Compound activity deposited in PubChem by several laboratories.
